Results on one compound are retold here after publication PMC6279241 (Science signaling, 2018).

SMILES strings stand for the structures.

One test has as its system 92.1 cells. In words: Block of FR-elicited re-differentiation. It is filed as cell-based, human. Conditions: 92.1, 7 days GSK503 and 3 days FR.
For the next test, the system named is PRC2 (Ezh1/2). In words: Histone H3. In kind it is cell-based, human. Conditions: 92.1, 7 days GSK503, immunoblot. The essentials: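 92.1 cells were treated with GSK503 for 7 days, and histones were isolated with a purification kit. Samples ran on 15% SDS-PAGE, were blotted to PVDF, blocked in 5% milk/TBST, and detected with IRDye-coupled secondary antibodies. H3K27me3 densitometry was normalized to total H3 and compared with DMSO control. Three independent experiments.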
In general terms: A western blot detects proteins with antibodies after separation by electrophoresis.

Turning to `Cc1cc(C)c(CNC(=O)c2cc(-c3ccc(N4CCN(C)CC4)nc3)cc3c2c(C)cn3C(C)C)c(=O)[nH]1` [GSK503], in the test with 92.1 cells, the “Ability of FR to re-differentiate cells (morphology and pigmentation)” value is listed as “blocked”. Moreover, the “Histone H3(Lys27) trimethylation” value in the test on PRC2 (Ezh1/2) is given as “reduced”.
